In ChEMBL document CHEMBL3044834, “Novel protoporphyrinogen oxidase inhibitors: 3H-pyrazolo[3,4-d][1,2,3]triazin-4-one derivatives” (J Agric Food Chem, 2008):

Key:
Assay type in all cases: functional
Digitaria sanguinalis [1] = test: Herbicidal activity against Digitaria sanguinalis (hairy crabgrass) assessed as inhibition of fresh weed plant weight at 1500 g/ha using pre-emergence treatment protocol
Amaranthus retroflexus [2] = test: Herbicidal activity against Amaranthus retroflexus assessed as inhibition of fresh weed plant weight at 1500 g/ha using post-emergence treatment protocol
Method in brief: (§1)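 Test compounds made up as emulsions by dissolving in 100 µL N,N-dimethylformamide, then adding a little Tween 20 and water. For post-emergence, weed seedlings at one leaf and one stem were sprayed at the same rates as the pre-emergence test. Fresh weight was recorded 15 days after treatment and expressed as percent inhibition versus controls. All treatments were run in triplicate.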

Amaranthus retroflexus [3] = test: Herbicidal activity against Amaranthus retroflexus assessed as inhibition of fresh weed plant weight at 1500 g/ha using pre-emergence treatment protocol
Digitaria sanguinalis [4] = test: Herbicidal activity against Digitaria sanguinalis (hairy crabgrass) assessed as inhibition of fresh weed plant weight at 1500 g/ha using post-emergence treatment protocol; method in brief: as §1
[5] = system: Brassica rapa subsp. oleifera; test: Herbicidal activity against Brassica rapa subsp. oleifera assessed as inhibition of fresh weed plant weight at 1500 g/ha using post-emergence treatment protocol; method in brief: as §1
[6] = system: Brassica rapa subsp. oleifera; test: Herbicidal activity against Brassica rapa subsp. oleifera assessed as inhibition of fresh weed plant weight at 1500 g/ha using pre-emergence treatment protocol
Echinochloa crus-galli [7] = test: Herbicidal activity against Echinochloa crus-galli (barnyard grass) assessed as inhibition of fresh weed plant weight at 1500 g/ha using pre-emergence treatment protocol
Echinochloa crus-galli [8] = test: Herbicidal activity against Echinochloa crus-galli (barnyard grass) assessed as inhibition of fresh weed plant weight at 1500 g/ha using post-emergence treatment protocol; method in brief: as §1

Row | Compound | inhibition at 1500 g/ha (Digitaria sanguinalis [1]) | inhibition at 1500 g/ha (Amaranthus retroflexus [2]) | inhibition at 1500 g/ha (Amaranthus retroflexus [3]) | inhibition at 1500 g/ha (Digitaria sanguinalis [4]) | inhibition at 1500 g/ha [5] | inhibition at 1500 g/ha [6] | inhibition at 1500 g/ha (Echinochloa crus-galli [7]) | inhibition at 1500 g/ha (Echinochloa crus-galli [8])
1 | CCCCCOc1cc(-n2nnc3c(cnn3C)c2=O)c(F)cc1Cl | 0% | 23.2% | 0% | 0% | 6.1% | 13.9% | 1.1% | 15.3%
2 | CCCCOc1cc(-n2nnc3c(cnn3C)c2=O)c(F)cc1Cl | 0% | 16.6% | 0% | 0% | 16.1% | 4.8% | 0% | 0%
3 | CCOc1cc(-n2nnc3c(cnn3C)c2=O)c(F)cc1Cl | 0% | 70.6% | 0% | 0% | 21.5% | 29.8% | 12.4% | 20.2%
4 | Cn1ncc2c(=O)n(-c3cc(OCC#N)c(Cl)cc3F)nnc21 | 2.3% | 100% | 40.5% | 0% | 31.3% | 0% | 17.5% | 32.6%
5 | C=CCOc1cc(-n2nnc3c(c(C)nn3C)c2=O)c(F)cc1Cl | 0% | 14.7% | 0% | 16.6% | 7.5% | 7.8% | 17.2% | 21%
6 | C=CCN1C(=O)COc2cc(F)c(-n3nnc4c(c(C(F)(F)F)nn4C)c3=O)cc21 | 0% | 0% | 1.2% | 0% | 12% | 0% | 0% | 13.6%
7 | Cn1ncc2c(=O)n(-c3cc(OC/C=C/Cl)c(Cl)cc3F)nnc21 | 1.4% | 14% | 0% | 0% | 2.9% | 0% | 9.7% | 11.1%
8 | C=CCN1C(=O)COc2cc(F)c(-n3nnc4c(cnn4C)c3=O)cc21 | 0% | 20.3% | 30.6% | 27% | 20.9% | 17.5% | 24.4% | 9.1%
9 | C#CCOc1cc(-n2nnc3c(cnn3C)c2=O)c(F)cc1Cl | 0% | 0% | 0% | 19.6% | 9.2% | 12.7% | 0% | 20.8%
10 | Cn1ncc2c(=O)n(-c3cc(O)c(Cl)cc3F)nnc21 | 0% | 25.1% | 23.7% | 9.2% | 27.9% | 0% | 3.5% | 13.2%
11 | C=CCOc1cc(-n2nnc3c(cnn3C)c2=O)c(F)cc1Cl | 0% | 0% | 10.6% | 17.9% | 1.2% | 7.4% | 11% | 28%
12 | C#CCN1C(=O)COc2cc(F)c(-n3nnc4c(c(C(F)(F)F)nn4C)c3=O)cc21 | 8.3% | 0% | 0% | 0% | 20.8% | 0% | 3% | 8.2%
13 | COc1cc(-n2nnc3c(cnn3C)c2=O)c(F)cc1Cl | 0% | 37.5% | 40.5% | 20.6% | 28.3% | 0% | 11.3% | 1%
14 | C=C(Cl)COc1cc(-n2nnc3c(cnn3C)c2=O)c(F)cc1Cl | 0% | 54.1% | 11% | 0% | 0% | 0% | 15.9% | 31.1%
15 | C#CCOc1cc(-n2nnc3c(c(C(F)(F)F)nn3C)c2=O)c(F)cc1Cl | 6.7% | 5.5% | 15.5% | 0% | 32.7% | 21.6% | 0% | 2.4%
16 | C=CCN1C(=O)COc2cc(F)c(-n3nnc4c(c(C)nn4C)c3=O)cc21 | 47.7% | 0% | 50% | 0% | 0% | 34.6% | 22.3% | 0%
17 | CCOC(=O)Oc1cc(-n2nnc3c(cnn3C)c2=O)c(F)cc1Cl | 0% | 7.7% | 0% | 0% | 0% | 0% | 19.8% | 37.7%
18 | C#CCOc1cc(-n2nnc3c(c(C)nn3C)c2=O)c(F)cc1Cl | 38.3% | 0% | 0% | 0% | 0% | 9.5% | 0% | 0%
19 | C#CCN1C(=O)COc2cc(F)c(-n3nnc4c(c(C)nn4C)c3=O)cc21 | 57% | 0% | 30% | 0% | 0% | 44.4% | 15.8% | 0%
20 | COCCOCOc1cc(-n2nnc3c(cnn3C)c2=O)c(F)cc1Cl | 2.3% | 74.9% | 51.8% | 0% | 28% | 0% | 5.6% | 43.6%
